Read-outs that look alike come from different tables or passages of the source.
Experiments:
U937 cells [1] = experiment: Cell growth assay; assay type: cell-based, human; settings: for IC50: Homo sapiens, U-937, read-out: IC50p (50% inhibition of cell proliferation)
Outline: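 U937 cells seeded at 5×10^4 cells/ml in RPMI 1640 with 10% FBS and 2 mM glutamine, then grown with graded test compound levels at 37 °C, 5% CO2. Hemocytometer counts on days 3–5, trypan blue viability. IC50p taken from a day-3 inhibition-versus-concentration plot. Efflux arm: MRP inhibitor at 10 μM added with test compound (145 or 13 μM final), counted day 4, two quadruplicate experiments, paired t-test.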

K562 cells = experiment: Cell growth assay; assay type: cell-based, human; settings: for IC50: Homo sapiens, K562, read-out: IC50p (50% inhibition of cell proliferation); for % of inhibition of cell proliferation: 4th day
leucine aminopeptidase = settings: cited from earlier work
U937 cells [2] = settings: cited from earlier work

| IC50 (U937 cells [1]) | IC50 (K562 cells) | change of IC50p with time of incubation (K562 cells; K562, 3rd, 4th and 5th days, Fig. 1) | Compound | antiproliferative effect on U937 cells (U937 cells [1]; U937, 10 μM) | % of inhibition of cell proliferation (U937 cells [1]; U937, 145 μM bestatin or 13 μM actinonin + MK-571 (10 μM), 4th day) | % of inhibition of cell proliferation (K562 cells; K562, 580 μM bestatin or 26 μM actinonin + MK-571 (10 μM)) | % of inhibition of cell proliferation (K562 cells; K562, 580 μM bestatin or 26 μM actinonin + MK-571 (30 μM)) | Ki (leucine aminopeptidase) | IC50 (U937 cells [2]; read-out: IC50p, ref 3) | IC50 (U937 cells [2]; read-out: IC50p, ref 6, 12) | IC50 (U937 cells [2]; read-out: IC50p, ref 11) | % of inhibition of cell proliferation (K562 cells; K562, 580 μM bestatin or 26 μM actinonin + verapamil (30 μM)) |
| --- | --- | --- | --- | --- | --- | --- | --- | --- | --- | --- | --- | --- |
| – | – | – | COc1ccc(CCN(C)CCCC(C#N)(c2ccc(OC)c(OC)c2)C(C)C)cc1OC (centres unmarked) [Verapamil, verapamil] | exhibits an antiproliferative effect | – | – | – | – | – | – | – | – |
| 108 µM | 466 µM | increased significantly | CC(C)C[C@H](NC(=O)[C@@H](O)[C@H](N)Cc1ccccc1)C(=O)O [Bestatin] | – | 87.4±4.1% | 66.0±3.7% | 73.6±3.4% | 0.02 µM | 58 µM | ~150 µM | 8 µM | – |
| 11 µM | 19 µM | – | CCCCC[C@H](CC(=O)NO)C(=O)N[C@H](C(=O)N1CCC[C@H]1CO)C(C)C [Actinonin] | – | – | – | – | – | – | – | – | 78.0±6.6% |
